Only some compounds are listed: those with a hit (about 2.3% of all), similar ones and a draw of the others.
COUP-TFII inh – inhibitors of human COUP-TFII (NR2F2); P24468; HEK293T NGFI-A luciferase reporter, luminescence; inhibition, % at 8.6 µM; 0.7% of 370,000 active; AID 686940;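 active = inhibition above a per-plate cutoff, mean inhibition of test wells between control levels plus 3 SD, cut at about 38% in these data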;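 note: cells cotransfected with COUP-TFII expression vector driving the NGFI-A reporter; 0% = median of COUP-TF2 test wells and 100% = reporter-only cells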
GalR3 antag – antagonists of human GalR3 | O60755 | HEK293 GalR3-CNG cAMP membrane potential fluorescence; galR3 body fused to GalR1 C-terminus | inhibition, % at 3 µM | 0.44% of 360,000 active | AID 651719;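 active = inhibition above the screen-wide average plus 3 SD, cut at about 13% in these data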;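 note: forskolin and galanin both at EC90 stimulate the cells; cAMP rise reported by CNG channel membrane potential dye signal; 0% = forskolin plus galanin with DMSO and 100% = forskolin alone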
Target sequence (O60755 1-299 limits assumed): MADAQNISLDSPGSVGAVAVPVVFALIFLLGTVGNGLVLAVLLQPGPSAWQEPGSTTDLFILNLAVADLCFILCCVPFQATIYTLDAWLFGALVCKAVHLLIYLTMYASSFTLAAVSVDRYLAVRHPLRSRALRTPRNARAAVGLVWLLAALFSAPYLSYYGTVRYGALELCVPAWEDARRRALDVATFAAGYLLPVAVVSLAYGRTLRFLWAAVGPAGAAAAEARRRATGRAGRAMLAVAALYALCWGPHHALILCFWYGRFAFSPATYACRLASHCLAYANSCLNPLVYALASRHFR
NR2E3 ag-1 – agonists of human NR2E3 nuclear receptor | Q9Y5X4 | CHO-S Gal4-NCOR/VP16-NR2E3 two-hybrid, luciferase | inhibition of corepressor binding, % at 3.98 µM | 0.35% of 360,000 active | AID 602229;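 active = inhibition above the mean of all tested compounds plus 3 SD, cut at about 70% in these data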;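 note: 0% = DMSO with NR2E3 transfected cells and 100% = cells lacking NR2E3 construct; higher means lower luciferase signal from less NR2E3 corepressor binding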
Target sequence (Q9Y5X4 whole entry, looked up, the tested form may be a part): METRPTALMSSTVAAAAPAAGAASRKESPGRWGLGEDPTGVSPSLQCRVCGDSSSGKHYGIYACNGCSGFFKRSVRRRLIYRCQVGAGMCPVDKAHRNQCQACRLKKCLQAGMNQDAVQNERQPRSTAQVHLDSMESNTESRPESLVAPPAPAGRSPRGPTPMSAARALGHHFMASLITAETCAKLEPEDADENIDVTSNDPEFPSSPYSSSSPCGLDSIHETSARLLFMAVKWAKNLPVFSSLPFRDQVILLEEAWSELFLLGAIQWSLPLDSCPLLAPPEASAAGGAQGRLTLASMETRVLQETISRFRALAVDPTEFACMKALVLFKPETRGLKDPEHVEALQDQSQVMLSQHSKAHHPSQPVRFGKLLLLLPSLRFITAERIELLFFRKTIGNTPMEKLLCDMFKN
CHT PAM – human CHT allosteric activation. CHT-expressing cells, membrane potential dye, choline EC20; hits give high values; LV-AA mutant CHT in HEK293 cells. B-score at 10 µM. 0.49% of 310,000 active;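 active = initial fluorescence not abnormally high and integrated response B-score, plate-corrected, over 3 SD above library mean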
NR2E3 ag-2 – agonists of human nuclear receptor NR2E3. Q9Y5X4. GST-NR2E3/biotin-RetCOR TR-FRET, 1536-well. inhibition of corepressor binding, % at 4.78 µM. 0.12% of 320,000 active;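 active = percent inhibition above the cutoff of mean plus 3 SD of all tested compounds, set per screening campaign, cut at about 20% in these data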;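 note: 0% = DMSO wells and 100% = biotin wells as full block of FRET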
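System: GST-tagged NR2E3 plus biotinylated RetCOR corepressor; Amount: 1.35 nM GST-tagged NR2E3 final; Dosing: single nominal compound dose of 4.8 µM; Schedule: 5 h incubation at 4 °C; Technique: TR-FRET with europium anti-GST and streptavidin-D2, 340 nm excitation; Controls: biotin wells as high control, 0.6% DMSO wells as low control.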
CHT inh – inhibits the human high affinity choline transporter; Q9GZV3; CHT-expressing cells, membrane potential dye, choline response; hits give low values; B-score at 10 µM; 0.86% of 310,000 active; AID 488975;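 active = B-score over 3 SD under the library average, and starting fluorescence ratio not unusually high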;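 note: choline stimulus applied at its EC90 after an EC20 pre-addition; B-score computed on integrated fluorescence ratio after choline addition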
NR2E3 ag confirm – NR2E3 agonism confirmed in two-hybrid assay; shares compounds with NR2E3 ag-1; inhibition, % at 3.98 µM; CHO-S mammalian two-hybrid NR2E3-NCOR, luciferase luminescence; AID 624378; 51% of 2,300 active;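 active = average inhibition above a cutoff equal to the mean inhibition of all tested compounds plus one SD, cut at about 70% in these data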;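 note: 0% = DMSO in NR2E3 cells and 100% = DMSO in cells lacking NR2E3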
VP16 counter – GAL4-VP16 reporter inhibition in NR2E3 agonist counterscreen; shares compounds with NR2E3 ag-1; CHO-S GAL4-VP16 luciferase reporter, luminescence; inhibition, % at 3.98 µM; 29% of 2,300 active; AID 624379;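 active = mean inhibition above a cutoff equal to the average over all tested compounds plus one standard deviation, cut at about 70% in these data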;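 note: luciferase from a UAS reporter driven by GAL4-VP16 transactivation; 0% = DMSO with VP16-transfected cells and 100% = DMSO with cells lacking VP16; higher means less reporter light so more repression of VP16 activity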
GalR3 conf – GalR3 (human) antagonism, confirmation. HEK293 GalR3 CNG cAMP biosensor, membrane potential fluorescence; galR3 fused to GalR1 carboxy tail; challenged with forskolin and galanin at EC90. AID 652245. shares compounds with GalR3 antag. inhibition, % at 3 µM. 59% of 1,600 active;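 active = inhibition above the primary screen's cutoff, the mean inhibition of all screened compounds plus 3 SD, cut at about 13% in these data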;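 note: 0% = forskolin plus galanin and 100% = forskolin alone with DMSO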
CNG parental – acts as nonspecific agonist in parental HEK-CNG cells | shares compounds with GalR3 antag | HEK293-CNG parental cells, cAMP membrane potential fluorescence; normalised: DMSO wells 0%, forskolin wells 100% | activation, % at 3 µM | 10% of 1,600 active; in the data active = activation above about 1.3%
VP16 Luc counter – inhibits VP16 reporter, flagging COUP-TFII antagonist hits; shares compounds with COUP-TFII inh; HEK293 Gal4-VP16 luciferase reporter, luminescence; inhibition, % at 8.5 µM; 25% of 2,500 active; in the data active = inhibition above about 13%
NR2F2 inh conf – COUP-TFII (NR2F2) inhibition, confirmation assay. AID 687008. inhibition, % at 8.5 µM. 45% of 2,500 active. HEK293 NGFI-A luciferase reporter, luminescence. shares compounds with COUP-TFII inh;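 active = mean inhibition over three repeats above a set limit taken from the earlier primary screen, cut at about 38% in these data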;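 note: 100% = cells given the luciferase reporter alone without the COUP-TF2 vector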
Active calls of the source: *; i = inactive; . = no result shown; ! = a repeat was not active.

SMILES	COUP-TFII inh	GalR3 antag	NR2E3 ag-1	CHT PAM	NR2E3 ag-2	CHT inh	NR2E3 ag confirm	VP16 counter	VP16 Luc counter	NR2F2 inh conf	others
COC(=O)c1cc(C(C)c2ccccc2O)n2ccccc12 (stereo not given)	-52.1	.	.	.	.	.	.	.	.	.
CCCCNC(=S)N/N=C/c1cccc(OCC)c1O	-30.7	0.2	-6.6	i	0.6	i	.	.	.	.
O=C(c1ccc(S(=O)(=O)N2CCOCC2)cc1)N1CCc2ccccc2C1	-14.6	3.7	3.0	i	2.2	i	.	.	.	.
Cc1c(C(C)C)c(=O)n(-c2ccc(S(=O)(=O)NCc3ccccc3)cc2)n1C	63.3*	90.6*	81.4*	i	0.7	i	94.2*	81.2*	7.7	53.2*	GalR3 conf=101.6*;CNG parental=-0.5
COc1ccccc1CNc1nc(NCc2ccc(C)cc2C)c2sccc2n1	.	.	55.3	.	.	.	65.2	61.3	.	.
O=C(Nc1ccc(OCC(F)(F)C(F)F)c(C(F)(F)F)c1)c1ccccc1O	69.4*	19.1*	99.3*	i	3.1	i	98.3*	75.5*	-28.6	25.8	GalR3 conf=16.4*;CNG parental=-0.6
CN(C)c1ccc(C=c2c3ccccc3n3c2c2c([n+]3C)CCCC2)cc1	87.5*	80.6*	96.4*	.	.	.	99.8*	91.4*	28.1*	82.0*	GalR3 conf=88.6*;CNG parental=-2.0
Cc1ccc(OCC(=O)c2cc(C)n(-c3ccccc3)c2C)c([N+](=O)[O-])n1	53.5*	0.8	73.4*	i	-1.9	i	61.1	66.7	-50.3	-8.7
COc1cc(N(C)C)ccc1C=c1c2ccccc2n2c1cc(-c1ccccc1)[n+]2C	67.0*	-6.8	87.0*	.	.	.	90.9*	65.0	8.9	73.1*
COC(=O)[C@]12C[C@H](CC(=O)NCc3cccc(C(F)(F)F)c3)C(=O)N(Cc3cccc4ccccc34)C1=C[C@H](COCc1ccccc1)O[C@@H]2C	4.5	.	.	.	.	.	.	.	.	.
Cc1ccc(C)c(NC(=O)CN(C)C(=O)c2cccc(S(=O)(=O)N3CCN(Cc4ccccc4)CC3)c2)c1	44.5*	1.0	58.5	i	-0.5	i	50.8	47.7	-3.8	31.4
Cc1cc(C)c(C)c(S(=O)(=O)NCc2ccncc2)c1C	37.5*	-11.1	69.4	i	4.2	i	46.5	34.2	6.1	30.3
Brc1ccc2ncnc(NCc3ccccc3)c2c1	57.9*	-6.4	65.3	i	2.3	i	90.5*	85.0*	18.0*	48.9*
COc1ccc(CN(C)C(=O)c2cccc(S(=O)(=O)N3CCN(c4ccccc4)CC3)c2)c(OC)c1OC	41.1*	-6.5	54.5	i	5.1	i	83.2*	64.3	8.0	37.2
CC1=CC(C)(C)N2C(=O)C3(NCCc4c3[nH]c3ccccc43)c3cc(C)cc1c32 (stereo not given)	10.3	-6.8	57.0	i	-0.5	i	12.2	6.3	.	.
CCN(CC)c1ccc(/C=N/NC(=S)NC)c(O)c1	-25.1	-5.6	68.6	i	-5.8	i	-124.2	-97.0	.	.
CN(CC(=O)Nc1cccc(F)c1)C(=O)c1cc(S(=O)(=O)N2CCN(c3ccccc3)CC2)ccc1Cl	14.7	-4.9	53.6	.	2.0	.	36.9	43.8	.	.
Cn1nc(C(C)(C)C)cc1C(=O)NCc1cc(F)cc2c1OCOC2	63.3*	95.4*	77.6*	i	-0.8	i	95.3*	77.0*	6.0	60.7*	GalR3 conf=111.1*;CNG parental=-0.4
C=CCn1c(C)cc(C(=O)COc2ccc(C)nc2[N+](=O)[O-])c1C	39.6*	-5.3	71.4*	i	-0.2	i	71.1*	52.9	-10.6	16.5
O=C(C1CCCN(S(=O)(=O)c2ccc(Br)s2)C1)N1CCN(Cc2ccccc2)CC1 (stereo not given)	16.6	.	.	.	.	.	.	.	.	.
Nc1[nH]c2ccccc2c1C(=O)NC1CC1	-1.5	.	.	.	.	.	.	.	.	.
Cc1ccc(CNc2nc(C)nc3sc4c(c23)CCC4)cc1	24.4	-8.4	67.1	i	0.1	i	59.8	53.4	.	.
COc1ccc(NS(=O)(=O)c2ccc3c(c2)OCCO3)cc1OC	57.2*	99.1*	99.9*	i	2.3	i	83.7*	73.2*	3.3	39.7*	GalR3 conf=53.2*;CNG parental=-0.5
CCN1CCCCC(NC(=O)c2ccccc2OC)C1=O (stereo not given)	3.5	.	.	.	.	.	.	.	.	.
O=C(O)CCCc1nc(-c2ccccc2)no1	13.6	-4.1	-4.0	i	1.5	i	.	.	.	.
SMILES	COUP-TFII inh	GalR3 antag	NR2E3 ag-1	CHT PAM	NR2E3 ag-2	CHT inh	NR2E3 ag confirm	VP16 counter	VP16 Luc counter	NR2F2 inh conf	others
Cc1ccc(-c2nc(CS(=O)CC(=O)N3CCN(c4ccc(F)cc4)CC3)c(C)o2)cc1 (stereo not given)	20.0	-8.5	53.2	i	2.7	i	28.9	40.4	.	.
CC(C)(C)c1ccc(NC(=S)NCc2cccs2)cc1	-13.2	-3.9	69.6	i	-0.4	i	64.3	40.0	.	.
Cc1c(C(C)C)c(=O)n(-c2ccc(S(=O)(=O)NC3CCCCC3)cc2)n1C	62.1*	41.1*	71.7*	i	1.8	i	87.0*	68.2	-0.7	38.6*	GalR3 conf=51.4*;CNG parental=-0.1
Cc1oc(-c2ccc3c(c2)OCCO3)cc1C(=O)O	52.0*	-1.3	58.9	i	4.0	i	60.6	50.3	-123.7	10.3
c1ccc(CCNc2ncnc3ccccc23)cc1	56.8*	93.4*	49.7	i	3.2	i	88.7*	70.3	-148.7	29.0
Cc1ccc(S(=O)(=O)Nc2ccccc2C(=O)Nc2nc(-c3ccc(F)cc3)cs2)cc1	66.4*	90.1*	94.0*	i	-3.3	i	97.8*	83.9*	0.1	37.3	GalR3 conf=114.1*;CNG parental=-1.0
CCC(C)Nc1nc(-c2ccccn2)nc2ccccc12 (stereo not given)	38.3*	-2.2	99.8*	i	1.7	i	98.6*	56.1	-11.7	3.1
Cc1ccccc1NC(=S)NNc1ncc(C(F)(F)F)cc1Cl	0.8	-4.9	8.0	i	-1.1	i	.	.	.	.
